One assay has as its target hNTS1. The following applies: read-out: Ki toward hNTS1; cited from earlier work.
For a further assay, the system named is NTS1. Conditions: cited from earlier work.
A further assay relates to hNTS2. Conditions: cited from earlier work.
For a further assay, the target named is NTS2 (Homo sapiens, UniProt O95665). Description: Calcium imaging assay. The class given is cell-based. Put shortly: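 HT-29 cells grown overnight on glass slides (5 × 10^5 cells, 37 °C, 5% CO2), loaded 30 min in the dark with 100 μM fluo-8 AM, 0.4% pluronic acid and 2.5 mM probenecid in RPMI. Perfused with bicarbonate-glucose buffer (95% O2/5% CO2, pH 7.4, room temperature), washed 10 min. Test compound 10–11 to 10–5 M by rapid perfusion; levocabastine as positive control. Ex 490/Em 514 nm; ΔF/F (%) vs baseline, normalized to levocabastine stimulation; twice in duplicate, 20 cells analysed.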

The values that follow come from publication PMC9948202 (ACS Omega, 2023).

pEC50, pKi: −log10 of the molar value.

NTS2, sequence (O95665 whole entry, the tested form may be a part): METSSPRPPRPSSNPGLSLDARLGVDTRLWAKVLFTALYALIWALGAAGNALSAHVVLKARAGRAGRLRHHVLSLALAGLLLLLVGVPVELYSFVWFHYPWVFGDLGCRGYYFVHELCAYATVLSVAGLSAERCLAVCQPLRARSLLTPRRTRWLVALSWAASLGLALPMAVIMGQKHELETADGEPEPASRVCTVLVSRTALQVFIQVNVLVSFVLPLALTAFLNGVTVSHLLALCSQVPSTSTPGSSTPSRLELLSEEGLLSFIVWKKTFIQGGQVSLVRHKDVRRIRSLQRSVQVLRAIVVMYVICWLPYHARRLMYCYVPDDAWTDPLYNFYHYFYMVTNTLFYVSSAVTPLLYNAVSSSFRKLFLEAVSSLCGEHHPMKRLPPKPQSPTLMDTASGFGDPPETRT

With “H-Lys-Lys-Pro-(D)Trp-Ile-TMSAla-OH [JMV 5504]”, the negative logarithm of the Ki (pKi) – broadly, the Ki on a negative log10 scale, so that one unit is a factor of ten – was 5.44 at hNTS1 and 8.07 at hNTS2 (read-out: Ki toward hNTS2). Besides, in the assay with NTS1, the hypothermic effect result is listed as “no hypothermic effect”. For the same molecule, the “selectivity index hNTS1/hNTS2” value in the assay with hNTS2 was 423.
For `C[C@@H]1CN([C@H]2CC[C@](C#N)(c3ccc(F)cc3)CC2)CC[C@]1(C(=O)O)c1ccccc1` [levocabastine], the pEC50 (as a rule, −log10 of the EC50, conventionally taken in molar units) on NTS2 was 6.93.
